GPR7 antagonist = blocks human GPR7 receptor signaling. GPR7-expressing cells, fluorescence antagonist assay. AID 1861. inhibition, % at 4.4 µM. hit rate 1.1% among 290,000; in the data active means inhibition above about 16%, passing the limit was not always enough;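 further: cells stimulated with the agonist NPW; 0% = agonist with vehicle and 100% = vehicle without agonist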
Target sequence (P48145 whole entry, looked up): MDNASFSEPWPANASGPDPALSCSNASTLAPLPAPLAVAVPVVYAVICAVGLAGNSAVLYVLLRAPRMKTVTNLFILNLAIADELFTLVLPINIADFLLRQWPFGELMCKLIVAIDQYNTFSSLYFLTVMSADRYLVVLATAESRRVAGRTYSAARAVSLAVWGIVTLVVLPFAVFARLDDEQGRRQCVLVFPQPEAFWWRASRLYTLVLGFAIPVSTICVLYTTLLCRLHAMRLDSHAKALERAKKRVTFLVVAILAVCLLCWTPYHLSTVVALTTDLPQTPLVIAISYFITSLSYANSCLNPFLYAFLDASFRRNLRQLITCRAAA
CHO parental Ca = counter-screen for OX1R antagonists: effect in parental CHO cells. hit rate 0.63% among 330,000. AID 463079. parental CHO-K1, ATP-induced calcium, Fluo-8 fluorescence. inhibition, % at 5.6 µM;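 active means inhibition above that plate's mean sample inhibition plus 3 SD, cut at about 26% in these data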;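 further: 0% = ATP-challenged DMSO wells and 100% = DMSO wells without ATP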
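Material – parental CHO cells · Reagent – ATP stimulus · Compound – single nominal dose of 5.6 µM per compound · Detection – Fluo-8 fluorescence · Read-out basis – percent inhibition of calcium signal · Controls – ATP-challenged DMSO wells low, unchallenged DMSO wells high · Repeats – no replicates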
OX1R antag-1 = OX1R (human) antagonism. O43613. OX1R-expressing cells, FRET antagonist read-out. inhibition, % at 6.6 µM. hit rate 1.8% among 330,000. AID 485270; in the data active means inhibition mostly above about 38%, no sharp cut-off; inactive means mostly below about 40%;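 further: 0% = agonist challenge alone and 100% = reference antagonist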
GalR3 antagonist = antagonists of human GalR3; O60755; HEK293 GalR3-CNG cAMP membrane potential fluorescence; galR3 body fused to GalR1 C-terminus; inhibition, % at 3 µM; hit rate 0.44% among 360,000;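 active means inhibition above the screen-wide average plus 3 SD, cut at about 13% in these data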;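 further: forskolin and galanin both at EC90 stimulate the cells; cAMP rise reported by CNG channel membrane potential dye signal; 0% = forskolin plus galanin with DMSO and 100% = forskolin alone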
Target sequence (O60755 1-299 limits assumed): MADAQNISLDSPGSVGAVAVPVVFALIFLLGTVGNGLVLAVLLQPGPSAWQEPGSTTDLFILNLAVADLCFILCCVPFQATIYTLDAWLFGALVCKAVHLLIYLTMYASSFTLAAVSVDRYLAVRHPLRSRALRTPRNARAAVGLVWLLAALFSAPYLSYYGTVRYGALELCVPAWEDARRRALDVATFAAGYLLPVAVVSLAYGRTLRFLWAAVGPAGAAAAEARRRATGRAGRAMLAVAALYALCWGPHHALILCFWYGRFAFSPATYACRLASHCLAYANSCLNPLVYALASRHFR
OX1R antag-2 = human HCRTR1 antagonism; O43613; CHO/OX1R cells, Fluo-8 calcium fluorescence, orexin A; inhibition, % at 5 µM; hit rate 0.43% among 330,000; AID 434989;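 active means inhibition above its plate's threshold, mean inhibition of all tested compounds on the plate plus 3 SD, cut at about 37% in these data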;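 further: 0% = orexin A challenge wells and 100% = SB-334867-A antagonist wells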
GPR7 antag cf = human GPR7 antagonism, confirmation assay; GPR7-expressing cells, calcium fluorescence antagonist mode; hit rate 52% among 2,400; inhibition, % at 4.4 µM; shares compounds with GPR7 antagonist; in the data active means inhibition above about 24%;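 further: stimulated with the GPR7 agonist NPW; 0% = agonist plus vehicle and 100% = vehicle alone without agonist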
MCHR1 antag = MCHR1 (human) antagonism in GPR7 counter-screen | inhibition, % at 4.4 µM | MCHR1-expressing cells, fluorescence antagonist assay | hit rate 62% among 2,400 | shares compounds with GPR7 antagonist; in the data active means inhibition above about 22%;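 further: 0% = vehicle with agonist and 100% = vehicle without agonist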
OX1R Ca confirm = OX1R (human) antagonism, confirmed | hit rate 38% among 1,100 | CHO/OX1R cells, orexin A calcium Fluo-8 fluorescence | inhibition, % at 5 µM | shares compounds with OX1R antag-2; in the data active means inhibition above about 29%;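 further: 0% = agonist challenge alone and 100% = reference antagonist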
CHO Ca triplic = counter-screen for OX1R antagonists: effect in parental CHO cells. shares compounds with OX1R antag-2. inhibition, % at 5.6 µM. hit rate 9.3% among 1,100. parental CHO-K1, ATP-induced calcium, Fluo-8 fluorescence. AID 492965;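 active means inhibition above a per-plate limit, the mean inhibition of that plate's test compounds plus 3 SD, cut at about 25% in these data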;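 further: 0% = ATP challenge with DMSO and 100% = DMSO without ATP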
An asterisk follows results filed as active. Rows were chosen to be rich in hits. Some 3.1% of all compounds tested hit in one or more screens of this group.

What do the screens show for `O=P(Nc1cccnc1)(Oc1ccccc1Cl)Oc1ccccc1Cl`?
GPR7 antagonist: -13; CHO parental Ca: -12; OX1R antag-1: 20; GalR3 antagonist: -2; OX1R antag-2: -32

Results for CN1/C(=C\C=C\C2=[N+](C)c3ccc4ccccc4c3C2(C)C)C(C)(C)c2ccccc21 ?
GPR7 antagonist: 87*; CHO parental Ca: 97*; OX1R antag-1: -4; OX1R antag-2: 103*; GPR7 antag cf: 102*; MCHR1 antag: 104*

How did O=C1CC(N2CC=C(c3ccccc3)CC2)C(=O)N1c1ccc(F)cc1 (stereo not given) do in these assays?
GPR7 antagonist: 24*; CHO parental Ca: -9; OX1R antag-1: 5; GalR3 antagonist: 2; OX1R antag-2: -23; GPR7 antag cf: 5; MCHR1 antag: 8

Results for O=C(Nc1cccc(C(F)(F)F)c1)OC1CN2CCC1CC2 (stereo not given) ?
GPR7 antagonist: 5; CHO parental Ca: -15; OX1R antag-1: 7; GalR3 antagonist: -9; OX1R antag-2: -7

How did Cc1c(CCN)ccc2c1[nH]c1ccccc12 do in these assays?
GPR7 antagonist: 37*; CHO parental Ca: 17; OX1R antag-1: -5; GalR3 antagonist: -13; OX1R antag-2: 1; GPR7 antag cf: 37*; MCHR1 antag: 27*

Results for Fc1ccc(C2=CCN(C(c3cccs3)c3nnnn3CCc3ccccc3)CC2)cc1 (stereo not given) ?
GPR7 antagonist: -4; CHO parental Ca: -15; OX1R antag-1: 18; GalR3 antagonist: -7; OX1R antag-2: -13

What do the screens show for `O=C(O)C(Cc1cnc[nH]1)NS(=O)(=O)c1ccc(Cl)cc1` (stereo not given)?
GPR7 antagonist: -6; CHO parental Ca: 0; OX1R antag-1: -1; GalR3 antagonist: -4; OX1R antag-2: 35; OX1R Ca confirm: 2; CHO Ca triplic: 3

How did Cc1cc(OCC(=O)N2CCN(CC(=O)N3CCOCC3)CC2)c(C(C)C)cc1Cl do in these assays?
CHO parental Ca: -11; OX1R antag-1: 3; GalR3 antagonist: -5; OX1R antag-2: -35

Results for Nc1ccccc1-[n+]1c(-c2ccccc2)cc(-c2ccccc2)cc1-c1ccccc1 ?
GPR7 antagonist: 84*; CHO parental Ca: -9; OX1R antag-1: 14; GalR3 antagonist: -9; OX1R antag-2: -4; GPR7 antag cf: 76*; MCHR1 antag: 66*

Results for O=P(NC(c1ccccc1)c1ccccc1)(Oc1ccccc1)Oc1ccccc1 ?
GPR7 antagonist: 26*; CHO parental Ca: -14; OX1R antag-1: 17; GalR3 antagonist: -11; OX1R antag-2: -19; GPR7 antag cf: 32*; MCHR1 antag: 47*

How did COCCOC(=O)c1c(N)n(Cc2ccc(OC)cc2)c2nc3ccccc3nc12 do in these assays?
GPR7 antagonist: 30*; CHO parental Ca: -25; OX1R antag-1: 59; GalR3 antagonist: -4; OX1R antag-2: 7; GPR7 antag cf: 21; MCHR1 antag: 19

How did Oc1ccc(C2NCc3ccccc3-n3cccc32)cc1Cl (stereo not given) do in these assays?
GPR7 antagonist: 3; CHO parental Ca: 3; OX1R antag-1: 23; GalR3 antagonist: -7; OX1R antag-2: 0; OX1R Ca confirm: 0; CHO Ca triplic: -10

Results for CCCOP(=O)(OCCC)C(NC(=O)c1ccccc1)=C(Cl)Cl ?
GPR7 antagonist: -3; CHO parental Ca: -3; OX1R antag-1: 33; GalR3 antagonist: -4; OX1R antag-2: -11

What do the screens show for `CC1(C)CSC(=NCc2ccccc2)N1`?
GPR7 antagonist: 87*; CHO parental Ca: 20; OX1R antag-1: 8; GalR3 antagonist: -7; OX1R antag-2: 29; GPR7 antag cf: 96*; MCHR1 antag: 102*; OX1R Ca confirm: 63*; CHO Ca triplic: 35*

What do the screens show for `COc1ccc(C2NCc3ccc4c(c3-n3cccc32)OCO4)cc1O` (stereo not given)?
GPR7 antagonist: 50*; CHO parental Ca: -4; OX1R antag-1: 17; OX1R antag-2: 1; GPR7 antag cf: 53*; MCHR1 antag: 37*

Results for COc1ccccc1CCNC(=O)CCC(=O)N1CC2C[C@@H](C1)Cn1c2cccc1=O ?
GPR7 antagonist: -1; CHO parental Ca: -9; OX1R antag-1: 6; GalR3 antagonist: -7; OX1R antag-2: -29

How did COC(=O)C(O)(c1ccc(N(C)C(=O)c2ccc(Cl)c(Cl)c2)cc1)C(F)(F)F (stereo not given) do in these assays?
GPR7 antagonist: 33*; CHO parental Ca: -14; OX1R antag-1: 20; GalR3 antagonist: -12; OX1R antag-2: -4; GPR7 antag cf: 30*; MCHR1 antag: -3

How did O=C(NCC1=C(c2ccc3ccccc3c2)C[C@@H]2CC[C@H]1N2Cc1ccco1)c1cccnc1 do in these assays?
GalR3 antagonist: -6

How did CCCCCn1c(=O)c(C(=O)NC(C)c2ccccc2)c(O)c2ccccc21 (stereo not given) do in these assays?
GPR7 antagonist: -11; CHO parental Ca: -11; OX1R antag-1: 0; GalR3 antagonist: -9; OX1R antag-2: -10

What do the screens show for `COc1ccc(-c2cc(-c3ccccc3)[n+](C)c(-c3ccccc3)c2)cc1`?
GPR7 antagonist: 33*; CHO parental Ca: -17; OX1R antag-1: 21; GalR3 antagonist: -6; OX1R antag-2: -18; GPR7 antag cf: 42*; MCHR1 antag: 38*

What do the screens show for `CCCCCn1c(=O)c(C(=O)Nc2ccccc2S(N)(=O)=O)c(O)c2ccccc21`?
GPR7 antagonist: -3; CHO parental Ca: -25; OX1R antag-1: 35; GalR3 antagonist: -4; OX1R antag-2: -25

Results for CC1CCC(C(C)C)C(OC(=O)Cn2c(COc3ccccc3)[n+](C)c3ccccc32)C1 (stereo not given) ?
GPR7 antagonist: 58*; CHO parental Ca: 50*; OX1R antag-1: 16; GalR3 antagonist: 0; OX1R antag-2: 36*

What do the screens show for `COc1ccc(-n2c(-c3ccccc3Br)nc3ccccc3c2=O)cc1`?
GPR7 antagonist: -9; CHO parental Ca: -19; OX1R antag-1: 2; GalR3 antagonist: -6; OX1R antag-2: -13

What do the screens show for `CCOc1ccc(Cl)cc1CNCCc1ccc(F)cc1`?
GPR7 antagonist: 33*; CHO parental Ca: -28; OX1R antag-1: 9; GalR3 antagonist: -9; OX1R antag-2: -35; GPR7 antag cf: 30*; MCHR1 antag: 29*

How did COc1ccccc1-n1c(O)c(/C=C2\C=Nc3ccccc32)c(=O)[nH]c1=O do in these assays?
GPR7 antagonist: 29*; CHO parental Ca: -1; OX1R antag-1: 22; GalR3 antagonist: -4; OX1R antag-2: -8; GPR7 antag cf: 39*; MCHR1 antag: 53*
